Screening results (PubChem BioAssay)
The sample as a whole holds a higher share of hits than the screen did.
Insulin prom act = TRM-6 insulin promoter activation. TRM-6 cells (human fetal islet line), insulin promoter eGFP reporter, imaging; plate-scaled: unstimulated 0, stimulated control 100. AID 1296. activation, % at 2 µM. 130,000 compounds, 0.81% hits;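 active = activation at 2 µM above a set limit, confirmed on inspection of the cell images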;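 note: share of cells whose green reporter signal exceeds an intensity cutoff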
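Material: TRM-6 insulin promoter–eGFP reporter cells. Buffer or medium: Low-glucose (5.5 mM) medium with tamoxifen. Probe or stimulus: tamoxifen at 0.75 µM added at seeding for reporter induction. Times: tamoxifen pre-incubation 15 h overnight, then compound exposure 48 h at 37 °C. Detection: high-content imaging of fixed cells with Hoechst nuclear stain.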
Of the large screens only hits and unclear results are named; the others gave an inactive call; [ ] = dose if it differs, or a comment.

CCOc1cc(CNCCCN2CCOCC2)cc(Br)c1OCc1ccccc1Cl	none
Cc1cccc(-c2csc(N)c2C(=O)OC(C)C)c1	none
COc1ccc(CCNC(=O)Cn2c(=O)n(-c3ccc(F)cc3)c(=O)c3sccc32)cc1OC	none
O=C(c1cc(F)ccc1F)C1CCCN(C(=O)CCN2CCCCO2)C1 (stereo unspecified)	none
CSc1ccccc1NC(=O)c1ccc(CN2CCOCC2)cc1	Insulin prom act 276
O=C(Nc1ccc2c(c1)OCO2)c1ccc(CN2CCOCC2)cc1	none
CCCCn1ccnc1C(=O)c1cc(S(=O)(=O)N2CCOCC2)ccc1C	Insulin prom act 89
Cc1cccc(NC(=O)CSc2nncn2-c2ccccn2)c1	none
CCOc1cc(N2CCOCC2)c(OCC)cc1NC(=O)c1ccc(OCc2c(C)noc2C)c(OC)c1	none
CC(=O)COC(=O)c1cccc(N2C(=O)C3C4C=CC(C4)C3C2=O)c1 (stereo unspecified)	none
CCC(C)NS(=O)(=O)c1ccc(OCC(=O)NCc2cccnc2)cc1 (stereo unspecified)	none
COc1cccc(/C=C2\C(=O)C(=O)c3ccccc32)c1	Insulin prom act 178
CC(NS(=O)(=O)c1ccccc1)C(c1cccs1)N1CCN(C)CC1 (stereo unspecified)	none
Cc1cc(C(=O)NCCCn2ccnc2)sc1-c1ccccc1	Insulin prom act 531
CCOC(=O)N1CCC(N(CCN(C)C)C(=S)Nc2cc(C)cc(C)c2)CC1	none
COc1ccc(S(=O)(=O)N(C)CC(=O)NC2CCCCC2)cc1OC	none
COc1cc(OC)cc(C(=O)N[C@H](C(=O)OCC(=O)Nc2ccc(C)cc2C)C(C)C)c1	none
COc1ccc(NCc2nnc(SCC(=O)Nc3cc(C(F)(F)F)ccc3Cl)o2)cc1	none
CCN(CC)S(=O)(=O)c1ccc(F)cc1	none
CCN(CC)S(=O)(=O)c1ccc2[nH]c(=O)[nH]c2c1	none
O=[N+]([O-])c1ccc(/C=C/C2=NN(c3ccccc3)C(c3ccco3)C2)cc1 (stereo unspecified)	Insulin prom act 285[fluoresces]
Cc1ccnc(SCc2cc(=O)c(OC(=O)c3ccccc3)co2)n1	Insulin prom act 428
COC(=O)C(CCSC)NC(=O)CNS(=O)(=O)c1ccc(Cl)cc1 (stereo unspecified)	none
COc1ccc(N2C(=S)N=C(Nc3ccccc3)C23CCCCC3)cc1	none
Cc1ccc(S(=O)(=O)NC(N)=NCCc2ccc(Cl)cc2)cc1C	none
CC(C)Cc1cc(C(=O)N2CCN(c3ccc(F)cc3)CC2)no1	none
O=C(CNC(=S)N(Cc1ccccc1)Cc1cccs1)NCc1ccc(F)cc1	none
CCNC(=O)COc1ccc(-c2ccccc2)cc1	none
O=C(Nc1nnc(-c2ccco2)o1)c1ccc([N+](=O)[O-])s1	none
Cc1ccc(C)n1-c1sc2c(c1C#N)CCC(C)C2 (stereo unspecified)	none
CCSc1nc2ccccc2c(=O)n1OCC(=O)OC	none
C/C(=N\OCC(=O)N/N=C/c1ccccc1)c1cccs1	none
CCOC(=O)N1CCC(=NNc2ccnc3cc(Cl)ccc23)CC1	Insulin prom act 558
CC(Oc1ccccc1)C(=O)NC1CC(C)(C)NC(C)(C)C1 (stereo unspecified)	none
Cc1cc(N)nc2nc(C(F)(F)F)nn12	Insulin prom act 800
CCOC(=O)N1CCC(=NNC(=O)c2cc3ccccc3cc2O)CC1	none
O=C(CSc1nnc(Cc2cccs2)n1Cc1ccco1)Nc1cc(Cl)cc(Cl)c1	none
C=CCn1c(SCC(=O)NCc2ccc3c(c2)OCO3)nnc1-c1cccnc1	none
Cc1cccc(OCc2nnc(NC(=O)Cc3cccs3)s2)c1	none
Cc1ccc(Cn2c(=O)n(Cc3ccco3)c(=O)c3ccccc32)cc1	none
COc1cc(/C=N/NC(=O)CCc2c(C)n[nH]c2C)cc(OC)c1OC	none
CCOC(=O)c1sc2nc(CC(=O)OC)nc(NCc3ccc(Cl)cc3)c2c1C	none
CCC(C)Cn1c(C(C)O)nc2ccccc21 (stereo unspecified)	none
O=C(O)CCc1ccc(-c2cccs2)n1CC1CCCO1 (stereo unspecified)	none
Cc1nnsc1SCCNC(=O)c1ccc(F)cc1	none
CCOC(=O)/C(C#N)=C/c1cccc(F)c1	none
C=CCSc1nn2c(=O)c3ccccc3nc2s1	Insulin prom act 130
O=C(CCNC(=O)c1ccccc1Cl)NC1=NCCS1	none
CCCCOC(=O)Sc1nc2ccccc2o1	none
Cc1ccc(NC(=O)CSc2nnc(-c3cccnc3)s2)cc1	none
CSCCC(NC(N)=O)C(=O)NCc1ccc(Cl)cc1 (stereo unspecified)	none
O=C(c1ccc(C(F)(F)F)cc1)C1CCCN(Cc2cccn2-c2ncccn2)C1 (stereo unspecified)	none
CCOCC(=O)Nc1cc(C(=O)OC)cc(C(=O)OC)c1	none
CCOC(=O)c1[nH]c(C)c(C(=O)N2CCN(C(=O)OCC)CC2)c1CC	none
Cc1cccc(-c2nc(C#N)c(NC3CCCCC3)o2)c1	none
O=C(CN1CCOCC1)N1CCN(S(=O)(=O)c2ccccc2)C1c1ccccc1 (stereo unspecified)	none
Cc1cc(N2CC(C(=O)NCc3cccs3)CC2=O)ccc1C(C)C (stereo unspecified)	none
CCN1CCCC1CNCc1ccccc1OCc1ccc(F)cc1 (stereo unspecified)	Insulin prom act 97.2
Cc1cc(C(=O)CSc2nnnn2C)c(C)n1CCc1ccc(F)cc1	Insulin prom act 126
CCc1ccc(C(C(=O)NC2CCCC2)N(C(=O)/C=C/C(=O)Nc2cc(C)on2)c2ccccc2C)cc1 (stereo unspecified)	none
CC(C)CNC(=O)CN(C)S(=O)(=O)c1ccc(F)cc1	none
COc1ccc(Cc2nnc(SCC(=O)c3ccc(OC)cc3)o2)cc1	none
Cc1ccc(S(=O)(=O)N2CCN(C(=O)CN3CCOCC3)C2C(C)C)cc1 (stereo unspecified)	Insulin prom act 500
CCn1c(SCC(=O)c2[nH]c(C)c(C(C)=O)c2C)nnc1-c1ccccc1	none
O=C1CCCCCC1C1(O)C(=O)Nc2ccccc21 (stereo unspecified)	none
CCN(CC)S(=O)(=O)c1cccc(-c2n[nH]c(=S)n2/N=C/c2ccc(Br)cc2)c1	Insulin prom act 438.5
Cc1ccc(SCC(=O)NC(=O)NCc2ccccc2)c(C)c1	none
CCN(CC(=O)NC1CCS(=O)(=O)C1)C(=O)/C=C/c1cccs1 (stereo unspecified)	none
N#CCCN(Cc1cccnc1)C(=O)Nc1cccc(Cl)c1	none
Cc1ccccc1NC(=O)CSc1nc2n(n1)CCCCC2	none
Cc1cc(Nc2ccccc2N2CCOCC2)n2ncnc2n1	none
CCc1nc(N)c(C#N)c(-c2ccc(OC)c(OC)c2)c1C	Insulin prom act 83.3
C=CCSc1nc2ccccc2c2nc(-c3ccccc3)nn12	none
CCOC(=O)C1=C(C(F)(F)F)Nc2ncnn2C1c1ccc(OC)cc1OC (stereo unspecified)	none
CCOC(=O)C(C)On1c(SC(C)C(=O)OCC)nc2ccccc2c1=O (stereo unspecified)	Insulin prom act 75.7
CC1=C(C(=O)OCC2CCCO2)C(c2coc3ccccc3c2=O)C2=C(CCCC2=O)N1 (stereo unspecified)	none
CCOC(=O)Cn1c(N2CCOCC2)nc2c1c(=O)[nH]c(=O)n2C	none
CCc1nc2sc3c(c2c(=O)o1)CCCC3	none
CC1=CC(C)(C)N(C(=O)Nc2ccccc2)c2ccccc21	none
CN(Cc1cccs1)CC(O)COCc1ccco1 (stereo unspecified)	none
